{"source": "ChEMBL document CHEMBL3259621", "about": "“Novel merosesquiterpene exerts a potent antitumor activity against breast cancer cells in vitro and in vivo” (Eur J Med Chem, 2014)", "key": {"MCF7 [1]": {"tested_on": "MCF7", "test": "Cytotoxicity against human MCF7 cells assessed as reduction in cell viability at 2 uM after 3 days by SRB assay relative to control", "assay_type": "functional", "how_it_was_run": "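MCF-7 seeded at high density (5 × 10⁴/cm²) and treated at 24 h with compound for 3 days, with or without 20 mM NAC. Viable cells quantified by sulforhodamine B staining, OD 492 nm. Viability reduction expressed versus untreated controls.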"}, "[2]": {"test": "Cytotoxicity against human CCD-18Co cells after 3 days by SRB assay", "assay_type": "cell-based", "conditions": "72 h", "how_it_was_run": "(§1)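 Cells seeded at 5 × 10³ cells/cm² in quadruplicate and, after 24 h, treated with increasing concentrations for 3 days. Compounds diluted from DMSO stock, final DMSO <0.1% v/v. Cells were fixed with cold 10% TCA, stained with 0.4% sulforhodamine B in 1% acetic acid, and dye solubilised in 10 mM Tris-base pH 10.5. OD read at 492 nm. IC50 obtained by linear interpolation on a semi-log dose-response curve.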"}, "MCF7 [3]": {"tested_on": "MCF7", "test": "Induction of apoptosis in human MCF7 cells assessed as early apoptotic cells at 3 uM after 48 hrs by annexin V staining-based flow cytometry (reference value: 0.205 %)", "assay_type": "functional"}, "MCF7 [4]": {"tested_on": "MCF7", "test": "Induction of apoptosis in human MCF7 cells assessed as increase in phosphorylated p53 level at 2 uM after 4 to 24 hrs by Western blotting analysis relative to control", "assay_type": "functional, cell-based", "how_it_was_run": "(§2)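 MCF-7 seeded at 5 × 10⁴/cm² and exposed at 24 h to 2 µM compound for 0, 4, 8, 16 and 24 h. Lysates separated on 12% SDS gels, transferred to nitrocellulose, blocked in 5% milk. Primary antibodies applied overnight at 4 °C, then secondary 1 h at room temperature. Detection by ECL chemiluminescence with β-actin as loading reference.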"}, "[5]": {"molecular_target": "T1, Mitogen-activated protein kinase; ERK1/ERK2 (Homo sapiens) (UniProt P27361+P28482)", "T1 sequence (P27361 whole entry, looked up)": "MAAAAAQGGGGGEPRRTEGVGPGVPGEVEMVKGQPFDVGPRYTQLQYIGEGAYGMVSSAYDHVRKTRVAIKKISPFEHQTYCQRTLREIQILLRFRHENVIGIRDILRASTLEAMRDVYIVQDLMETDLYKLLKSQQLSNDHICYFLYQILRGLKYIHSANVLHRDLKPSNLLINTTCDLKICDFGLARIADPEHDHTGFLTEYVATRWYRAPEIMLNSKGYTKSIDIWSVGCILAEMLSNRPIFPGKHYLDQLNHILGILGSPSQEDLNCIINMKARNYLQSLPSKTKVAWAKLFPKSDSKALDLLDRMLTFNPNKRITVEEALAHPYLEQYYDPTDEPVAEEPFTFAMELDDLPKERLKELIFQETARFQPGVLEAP", "T1 sequence (P28482 whole entry, looked up)": "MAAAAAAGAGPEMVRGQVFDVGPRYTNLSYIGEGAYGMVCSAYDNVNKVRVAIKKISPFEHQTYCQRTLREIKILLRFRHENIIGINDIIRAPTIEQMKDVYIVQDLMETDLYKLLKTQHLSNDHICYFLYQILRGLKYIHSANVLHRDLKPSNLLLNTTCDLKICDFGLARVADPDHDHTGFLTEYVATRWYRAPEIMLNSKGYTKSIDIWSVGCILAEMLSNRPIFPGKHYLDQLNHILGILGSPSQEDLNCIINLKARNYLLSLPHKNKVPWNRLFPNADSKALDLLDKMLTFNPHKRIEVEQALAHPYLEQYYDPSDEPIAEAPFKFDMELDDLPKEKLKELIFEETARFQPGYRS", "test": "Increase of p44/42 MAPK phosphorylation in human MCF7 cells at 2 uM after 4 to 24 hrs by Western blotting analysis relative to control", "assay_type": "cell-based", "how_it_was_run": "as §2"}, "MCF7 [6]": {"tested_on": "MCF7", "test": "Induction of apoptosis in human MCF7 cells assessed as reduction in cyclin B1 protein expression at 2 uM after 16 hrs by Western blotting analysis", "assay_type": "functional", "set-up": "scale not given: the % may be the effect or the level left", "how_it_was_run": "as §2"}, "A549": {"tested_on": "A549", "test": "Cytotoxicity against human A549 cells after 3 days by SRB assay", "assay_type": "functional, cell-based", "conditions": "A549, 72 h", "how_it_was_run": "(§3)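 Cells seeded in quadruplicate at 5 × 10³ cells/cm². Compound added at 24 h over increasing concentrations for 3 days. Cells fixed with cold 10% TCA, stained with 0.4% sulforhodamine B in 1% acetic acid, dye solubilized in 10 mM Tris pH 10.5, OD read at 492 nm. IC50 taken by linear interpolation of the semi-log dose-response curve. DMSO below 0.1% final.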"}, "MCF7 [7]": {"tested_on": "MCF7", "test": "Cell cycle arrest in human MCF7 cells assessed as accumulation at S phase at 3 uM after 24 hrs by propidium iodide/RNAse staining-based FACS analysis (reference value: 49.46 %)", "assay_type": "functional"}, "[8]": {"test": "Antitumor activity against mouse E0771 cells allografted in C57BL/6 mouse assessed as mean tumor volume at 5 to 15 mg/kg, po measured on day 42 relative to vehicle-treated control", "assay_type": "functional", "conditions": "dose mg/kg 5-15", "how_it_was_run": "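C57BL/6 mice (40) injected subcutaneously in the right side with 1 × 10⁶ E0771 cells. At day 9, with tumors at 75 mm³, randomized into four groups of 10 and dosed orally six times with vehicle (1% methylcellulose) or compound at 5, 10 or 15 mg/kg. Tumor volume followed to day 42.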"}, "MCF7 [9]": {"tested_on": "MCF7", "test": "Cell cycle arrest in human MCF7 cells assessed as accumulation at G0-G1 phase at 1 uM after 24 hrs by propidium iodide/RNAse staining-based FACS analysis (reference value: 42.34 %)", "assay_type": "functional"}, "[10]": {"molecular_target": "T1, Mitogen-activated protein kinase; ERK1/ERK2 (Homo sapiens)", "test": "Increase of p44/42 MAPK phosphorylation in human MCF7 cells at 2 uM up to 4 hrs by Western blotting analysis relative to control", "assay_type": "cell-based", "how_it_was_run": "as §2"}, "MCF7 [11]": {"tested_on": "MCF7", "test": "Cytotoxicity against human MCF7 cells after 3 days by SRB assay", "assay_type": "functional, cell-based", "conditions": "MCF7, 72 h", "how_it_was_run": "as §3"}, "MCF7 [12]": {"tested_on": "MCF7", "test": "Cell cycle arrest in human MCF7 cells assessed as accumulation at G0-G1 phase at 3 uM after 24 hrs by propidium iodide/RNAse staining-based FACS analysis (reference value: 42.34 %)", "assay_type": "functional"}, "MCF7 [13]": {"tested_on": "MCF7", "test": "Induction of apoptosis in human MCF7 cells assessed as early apoptotic cells at 2 uM after 48 hrs by annexin V staining-based flow cytometry (reference value: 0.205 %)", "assay_type": "functional"}, "MCF7 [14]": {"tested_on": "MCF7", "test": "Induction of apoptosis in human MCF7 cells assessed as reduction in total pRb protein expression at 2 uM after 16 hrs by Western blotting analysis relative to control", "assay_type": "functional", "set-up": "scale not given: the % may be the effect or the level left", "how_it_was_run": "(§4)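 MCF-7 seeded at 5 × 10⁴ cells/cm², exposed after 24 h to 2 µM for 0, 4, 8, 16 and 24 h. Lysed in SDS sample buffer, run on 12% acrylamide gels, transferred to nitrocellulose and blocked with 5% milk. Primary antibodies overnight at 4 °C (total or phospho-pRb, β-actin), secondary 1 h at room temperature, ECL chemiluminescence detection.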"}, "[15]": {"test": "Cytotoxicity against mouse E0771 cells after 3 days by SRB assay", "assay_type": "functional, cell-based", "conditions": "E0771, 72 h", "how_it_was_run": "as §1"}, "Mus musculus": {"tested_on": "Mus musculus", "test": "Toxicity in C57BL/6 mouse allografted with mouse E0771 cells assessed as survival at 5 to 15 mg/kg, po", "assay_type": "organism-based", "set-up": "dose 5-15 mg/kg, route oral", "conditions": "in vivo", "how_it_was_run": "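C57BL/6 mice (10 per group) injected subcutaneously in the right side with 1 × 10⁶ E0771 cells. At day 9, with tumours at 75 mm³, mice were randomised to oral vehicle (1% methylcellulose) or 5, 10 or 15 mg/kg on six occasions. Animals were monitored to day 42 for survival and for signs of toxicity such as hair loss or diarrhoea.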"}, "MCF7 [16]": {"tested_on": "MCF7", "test": "Induction of apoptosis in human MCF7 cells assessed as reduction in cyclin B1 protein expression at 2 uM by Western blotting analysis", "assay_type": "functional, cell-based", "how_it_was_run": "as §2"}, "[17]": {"test": "Cytotoxicity against human MCF10A cells after 3 days by SRB assay", "assay_type": "cell-based", "conditions": "MCF-10A, 72 h", "how_it_was_run": "as §1"}, "MCF7 [18]": {"tested_on": "MCF7", "test": "Cell cycle arrest in human MCF7 cells assessed as accumulation at […] phase at 3 uM after 48 hrs by propidium iodide/RNAse staining-based FACS analysis (reference value: 8.02 %)", "assay_type": "functional"}, "[19]": {"test": "Therapeutic index, ratio of IC50 for human MCF10A cells to IC50 for mouse E0771 cells", "assay_type": "cell-based, MCF-10A", "conditions": "MCF10A cells versus E0771 cells, read-out: Ratio IC50"}, "MCF7 [20]": {"tested_on": "MCF7", "test": "Induction of apoptosis in human MCF7 cells assessed as late apoptotic cells at 3 uM after 48 hrs by annexin V staining-based flow cytometry (reference value: 3.24 %)", "assay_type": "functional"}, "MCF7 [21]": {"tested_on": "MCF7", "test": "Induction of apoptosis in human MCF7 cells assessed as reduction in phosphorylated pRb expression at 2 uM after 16 hrs by Western blotting analysis relative to control", "assay_type": "functional", "set-up": "scale not given: the % may be the effect or the level left", "how_it_was_run": "as §4"}, "T84": {"tested_on": "T84", "test": "Cytotoxicity against human T84 cells after 3 days by SRB assay", "assay_type": "functional, cell-based", "conditions": "T84, 72 h", "how_it_was_run": "as §3"}, "MCF7 [22]": {"tested_on": "MCF7", "test": "Cell cycle arrest in human MCF7 cells assessed as accumulation at […] phase at 2 uM after 48 hrs by propidium iodide/RNAse staining-based FACS analysis (reference value: 8.02 %)", "assay_type": "functional"}, "MCF7 [23]": {"tested_on": "MCF7", "test": "Induction of apoptosis in human MCF7 cells assessed as reduction in c-myc expression at 2 uM after 24 hrs by Western blotting analysis relative to control", "assay_type": "functional", "set-up": "scale not given: the % may be the effect or the level left", "how_it_was_run": "as §2"}}, "note": "pIC50: −log10 of the molar value. Calls of active or inactive are those of the source. The rule behind the calls is not given here.", "data": [{"smiles": "C=C1CC[C@@H]2[C@](C)(CCC[C@]2(C)C(=O)OC)[C@H]1Cc1c(C)ccc2c1C(=O)C=CC2=O", "values": [{"measurement": "viability", "setting": "MCF7 [1]", "result": 46.09, "unit": "%"}, {"measurement": "pIC50", "setting": "[2]", "result": 6.48}, {"measurement": "Activity", "setting": "MCF7 [3]", "result": 19.5, "unit": "%"}, {"measurement": "Activity", "setting": "MCF7 [4]", "result": "Active"}, {"measurement": "Activity", "setting": "[5]", "result": "Active"}, {"measurement": "Activity", "setting": "MCF7 [6]", "result": 6, "unit": "%"}, {"measurement": "pIC50", "setting": "A549", "result": 5.86}, {"measurement": "Activity", "setting": "MCF7 [7]", "result": 4.25, "unit": "%"}, {"measurement": "fold change (FC)", "setting": "[8]", "result": 2.4}, {"measurement": "Activity", "setting": "MCF7 [9]", "result": 51.4, "unit": "%"}, {"measurement": "Activity", "setting": "[10]", "result": "Active"}, {"measurement": "pIC50", "setting": "MCF7 [11]", "result": 6.46}, {"measurement": "Activity", "setting": "MCF7 [12]", "result": 75.7, "unit": "%"}, {"measurement": "Activity", "setting": "MCF7 [13]", "result": 12.5, "unit": "%"}, {"measurement": "Activity", "setting": "MCF7 [14]", "result": 90, "unit": "%"}, {"measurement": "pIC50", "setting": "[15]", "result": 6.41}, {"measurement": "Activity", "setting": "Mus musculus", "result": "Non-toxic"}, {"measurement": "Activity", "setting": "MCF7 [16]", "result": "Active"}, {"measurement": "pIC50", "setting": "[17]", "result": 5.50}, {"measurement": "Activity", "setting": "MCF7 [18]", "result": 39.91, "unit": "%"}, {"measurement": "selectivity ratio", "setting": "[19]", "result": 8.08}, {"measurement": "Activity", "setting": "MCF7 [20]", "result": 9.5, "unit": "%"}, {"measurement": "Activity", "setting": "MCF7 [21]", "result": 90, "unit": "%"}, {"measurement": "pIC50", "setting": "T84", "result": 6.25}, {"measurement": "Activity", "setting": "MCF7 [22]", "result": 31.09, "unit": "%"}, {"measurement": "Activity", "setting": "MCF7 [23]", "result": 80, "unit": "%"}]}]}
